In ChEMBL document CHEMBL3758088, “Synthesis and biological evaluation of enantiomerically pure glyceric acid derivatives as LpxC inhibitors” (Bioorg Med Chem, 2016):
Values after ≈ are worked out from the molar mass of the structure shown.

How the values were obtained:
Escherichia coli [1] = assay: Antibacterial activity against Escherichia coli BL21(DE3) incubated for 20 hrs by microdilution assay; assay type: functional
Procedure, shortened: (§1)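 Broth microdilution in LB medium with 5% DMSO. Overnight cultures (LB, 37 °C, 200 rpm) were diluted 1:100 in fresh LB. Compounds were added from a twofold DMSO dilution series (5.12 mM to 20 nM stock), giving 256 μM to 1 nM final. Plates were shaken 20 h at 37 °C, 200 rpm. MIC was the lowest concentration with no visible growth.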

Escherichia coli [2] = assay: Antibacterial activity against Escherichia coli D22 incubated for 20 hrs by microdilution assay; assay type: functional; conditions: D22, 20 h; procedure, shortened: as §1
[3] = molecular target: UDP-3-O-acyl-N-acetylglucosamine deacetylase (Escherichia coli K-12, UniProt P0A725, C63A); assay: Inhibition of Escherichia coli LpxC C63A mutant using UDP-3-O-[(R)-3-hydroxymyristoyl]-N-acetylglucosamine substrate after 30 mins by fluorescence-bsed microplate assay
Sequence of UDP-3-O-acyl-N-acetylglucosamine deacetylase (P0A725 whole entry C63A, the tested form may be a part): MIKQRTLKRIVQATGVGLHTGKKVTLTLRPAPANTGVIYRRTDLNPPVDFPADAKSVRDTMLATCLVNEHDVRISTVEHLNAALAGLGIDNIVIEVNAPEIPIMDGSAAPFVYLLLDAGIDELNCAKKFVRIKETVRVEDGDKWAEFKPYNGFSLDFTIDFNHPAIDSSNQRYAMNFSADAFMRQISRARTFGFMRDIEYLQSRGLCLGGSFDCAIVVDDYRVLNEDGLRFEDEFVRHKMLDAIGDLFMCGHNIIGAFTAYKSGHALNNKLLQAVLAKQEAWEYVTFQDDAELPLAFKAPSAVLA

Escherichia coli [4] = assay: Antibacterial activity against Escherichia coli BL21(DE3) incubated overnight by agar disk diffusion clearance assay; assay type: functional
Procedure, shortened: (§2)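 Agar disc diffusion. 150 µL of an overnight LB culture (37 °C, 200 rpm) was spread on LB agar. 6 mm filter discs were loaded with 15 µL of 10 mM compound in DMSO, with DMSO and CHIR-090 discs as controls. Plates were incubated overnight at 37 °C and the diameter of the growth-inhibition zone was measured. Values are mean ± SD of three independent experiments.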

Escherichia coli [5] = assay: Antibacterial activity against Escherichia coli D22 incubated overnight by agar disk diffusion clearance assay; assay type: functional; procedure, shortened: as §2

SMILES | MIC (Escherichia coli [1]) | MIC (Escherichia coli [2]) | IC50 [3] | Ki [3] | diameter of the inhibition zone (DIZ) (Escherichia coli [4]) | diameter of the inhibition zone (DIZ) (Escherichia coli [5])
O=C(COCc1ccc(C#Cc2ccccc2)cc1)NO | 128 µM (≈ 36 µg/mL) | 4 µM (≈ 1.13 µg/mL) | > 200 µM |  |  | 
O=C(CO[C@@H](CO)c1ccc(C#Cc2ccccc2)cc1)NO | 256 µM (≈ 79.7 µg/mL) | 32 µM (≈ 9.96 µg/mL) | 31.6 µM | 4.4 µM |  | 
O=C(NO)[C@H](CO)OCc1ccc(C#Cc2ccccc2)cc1 | 128 µM (≈ 39.9 µg/mL) | 4 µM (≈ 1.25 µg/mL) | 1.96 µM | 0.27 µM | 11.7 mm | 20.7 mm
O=C(NO)[C@@H](CO)OCc1ccc(C#Cc2ccccc2)cc1 | 256 µM (≈ 79.7 µg/mL) | 8 µM (≈ 2.49 µg/mL) | 1.87 µM | 0.26 µM | 10.3 mm | 17 mm
O=C(NO)[C@H](CO)OCc1ccc(C#Cc2ccc(CN3CCOCC3)cc2)cc1 | 64 µM (≈ 26.3 µg/mL) | 2 µM (≈ 0.821 µg/mL) | 2.82 µM | 0.39 µM | 15.7 mm | 25.8 mm
O=C(NO)[C@H](CO)O[C@H](CO)c1ccc(C#Cc2ccc(CN3CCOCC3)cc2)cc1 | > 256 µM | 4 µM (≈ 1.76 µg/mL) | 2.6 µM | 0.36 µM |  | 
O=C(COCc1ccc(C#Cc2ccc(CN3CCOCC3)cc2)cc1)NO | 64 µM (≈ 24.3 µg/mL) | 1 µM (≈ 0.38 µg/mL) | 10.5 µM | 1.45 µM |  | 
O=C(CO[C@@H](CO)c1ccc(C#Cc2ccc(CN3CCOCC3)cc2)cc1)NO | > 256 µM | 4 µM (≈ 1.64 µg/mL) | 198 µM | 27.3 µM |  | 
O=C(CO[C@H](CO)c1ccc(C#Cc2ccc(CN3CCOCC3)cc2)cc1)NO | 64 µM (≈ 26.3 µg/mL) | 0.5 µM (≈ 0.205 µg/mL) | 0.69 µM | 0.095 µM |  | 
O=C(NO)[C@@H](CO)OCc1ccc(C#Cc2ccc(CN3CCOCC3)cc2)cc1 | 128 µM (≈ 52.5 µg/mL) | 4 µM (≈ 1.64 µg/mL) | 1.66 µM | 0.23 µM | 12.3 mm | 22 mm
O=C(CO[C@H](CO)c1ccc(C#Cc2ccccc2)cc1)NO | 256 µM (≈ 79.7 µg/mL) | 4 µM (≈ 1.25 µg/mL) | 0.48 µM | 0.066 µM |  | 
C[C@@H](O)[C@H](NC(=O)c1ccc(C#Cc2ccc(CN3CCOCC3)cc2)cc1)C(=O)NO | 1 µM (≈ 0.437 µg/mL) | 0.032 µM (≈ 0.014 µg/mL) |  |  |  | 
